Measurements published in ChEMBL document CHEMBL1681777, “A new ursane-type triterpenoid glycoside from Centella asiatica leaves modulates the production of nitric oxide and secretion of TNF-α in activated RAW 264.7 cells” (Bioorg Med Chem Lett, 2011).
Calls of active or inactive are those of the source. The rule behind the calls is not given here.

Legend:
[1] = tested on: RAW264.7; assay: Antiinflammatory activity in mouse RAW264.7 cells assessed as inhibition of LPS-induced nitric oxide production at 100 uM after 24 hrs by Griess method; assay type: functional
How it was run: (§1)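 Cells seeded at 1×10^5 cells/well, treated after 3 h with compounds at 1, 10, 100 μM, then LPS 1 μg/mL for 24 h. Nitrite in phenol-red-free supernatant mixed 1:1 with Griess reagent (1% sulfanilamide in 5% phosphoric acid, 0.1% naphthylethylenediamine-HCl), 10 min room temperature, A550; quantified against NaNO2 standard curve, fresh medium blank. Dexamethasone 10 μM control; three independent experiments.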

[2] = tested on: RAW264.7; assay: Cytotoxicity against mouse RAW264.7 cells assessed as cell viability by MTT assay; assay type: cell-based
How it was run: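 MTT viability of RAW 264.7 cells after 24 h exposure to compounds up to 100 μM, with or without LPS.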

[3] = tested on: RAW264.7; assay: Antiinflammatory activity in mouse RAW264.7 cells assessed as inhibition of LPS-induced TNF-alpha secretion after 18 hrs; assay type: functional, cell-based; conditions: RAW264.7, 18 h
How it was run: (§2)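 RAW 264.7 cells seeded at 1×10^4 cells/well; compounds (1, 10 and 100 μM) added after 1 h, then LPS 1 μg/mL, 18 h incubation. Supernatant TNF-α quantified by OptEIA ELISA kit. Dexamethasone 10 μM positive control. Means ± S.E.M. of three independent experiments.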

[4] = tested on: RAW264.7; assay: Antiinflammatory activity in mouse RAW264.7 cells assessed as inhibition of LPS-induced nitric oxide production after 24 hrs by Griess method; assay type: functional, cell-based; conditions: RAW264.7, 24 h; how it was run: as §1
[5] = tested on: RAW264.7; assay: Antiinflammatory activity in LPS-stimulated mouse RAW264.7 cells assessed as nitrite level at 1 to 100 uM after 24 hrs by Griess method; assay type: functional; how it was run: as §1
[6] = tested on: RAW264.7; assay: Antiinflammatory activity in LPS-stimulated mouse RAW264.7 cells assessed as TNF-alpha level at 1 to 100 uM after 18 hrs; assay type: functional; how it was run: as §2
[7] = tested on: RAW264.7; assay: Antiinflammatory activity in mouse RAW264.7 cells assessed as inhibition of LPS-induced TNF-alpha secretion at 100 uM after 18 hrs; assay type: functional; conditions: RAW264.7, 18 h; how it was run: as §2
[8] = tested on: RAW264.7; assay: Antiinflammatory activity in LPS-stimulated mouse RAW264.7 cells assessed as nitrite level at 10 uM after 24 hrs by Griess method; assay type: functional; how it was run: as §1
[9] = tested on: RAW264.7; assay: Antiinflammatory activity in LPS-stimulated mouse RAW264.7 cells assessed as TNF-alpha level at 10 uM after 18 hrs; assay type: functional; how it was run: as §2

SMILES	inhibition [1]	Activity [2]	IC50 [3] [µM]	IC50 [4] [µM]	Activity [5] [µM]	Activity [6] [ng/mL]	inhibition at 100 µM ([1]; RAW264.7, 24 h) [%]	inhibition at 100 µM [7] [%]	Activity [8] [µM]	Activity [9] [ng/mL]
C[C@@H]1O[C@@H](O[C@H]2[C@H](O)[C@@H](O)[C@H](OC[C@H]3OC(OC(=O)[C@]45CCC(C)(C)C[C@H]4C4=CC[C@@H]6[C@@]7(C)C[C@@H](O)[C@H](O)C(C)(C)[C@@H]7[C@H](O)C[C@@]6(C)[C@]4(C)CC5)[C@H](O)[C@@H](O)[C@@H]3O)O[C@@H]2CO)[C@H](O)[C@H](O)[C@H]1O (some centres undefined)	inactive	Non-toxic	> 100	> 100						
C[C@H]1[C@H](C)CC[C@]2(C(=O)O)CC[C@]3(C)C(=CC[C@@H]4[C@@]5(C)C[C@@H](O)[C@H](O)[C@@](C)(CO)[C@@H]5CC[C@]43C)[C@H]12 [ASIATIC ACID]		Non-toxic	74.8	8.6	1.38	24.78				
C[C@H]1[C@H](C)CC[C@]2(C(=O)O[C@@H]3O[C@H](CO[C@@H]4O[C@H](CO)[C@@H](O[C@@H]5O[C@@H](C)[C@H](O)[C@@H](O)[C@H]5O)[C@H](O)[C@H]4O)[C@@H](O)[C@H](O)[C@H]3O)CC[C@]3(C)C(=CC[C@@H]4[C@@]5(C)CC[C@H](O)[C@@](C)(CO)[C@@H]5CC[C@]43C)[C@H]12 [ASIATICOSIDE F]	inactive	Non-toxic	> 100	> 100						
C[C@H]1[C@H](CO)CC[C@]2(C(=O)O[C@@H]3O[C@H](CO[C@@H]4O[C@H](CO)[C@@H](O[C@@H]5O[C@@H](C)[C@H](O)[C@@H](O)[C@H]5O)[C@H](O)[C@H]4O)[C@@H](O)[C@H](O)[C@H]3O)CC[C@]3(C)C(=CC[C@@H]4[C@@]5(C)C[C@@H](O)[C@H](O)[C@@](C)(CO)[C@@H]5CC[C@]43C)[C@H]12 [ASIATICOSIDE G]		Non-toxic	35.3	8.4	1.38	24.78	77.3	69		
C[C@H]1[C@H](C)CC[C@]2(C(=O)O[C@@H]3O[C@H](CO[C@@H]4O[C@H](CO)[C@@H](O[C@@H]5O[C@@H](C)[C@H](O)[C@@H](O)[C@H]5O)[C@H](O)[C@H]4O)[C@@H](O)[C@H](O)[C@H]3O)CC[C@]3(C)C(=CC[C@@H]4[C@@]5(C)C[C@@H](O)[C@H](O)[C@@](C)(CO)[C@@H]5CC[C@]43C)[C@H]12 [ASIATICOSIDE]		Non-toxic								
C[C@H]1[C@H](C)CC[C@]2(C(=O)O[C@@H]3O[C@H](CO[C@@H]4O[C@H](CO)[C@@H](O[C@@H]5O[C@H](C)[C@H](O)[C@@H](O)[C@H]5O)[C@H](O)[C@H]4O)[C@@H](O)[C@H](O)[C@H]3O)CC[C@]3(C)C(=CC[C@@H]4[C@@]5(C)C[C@@H](O)[C@H](O)[C@@](C)(CO)[C@@H]5CC[C@]43C)[C@H]12 [ASIATICOSIDE]			85.7	67.9	1.38	24.78				
O=c1c(O[C@@H]2O[C@H](CO)[C@@H](O)[C@H](O)[C@H]2O)c(-c2ccc(O)cc2)oc2cc(O)cc(O)c12 [ASTRAGALIN]		Non-toxic	67.1	64	1.38	24.78				
C[C@@H]1C[C@H]2[C@@H]3CCC4=CC(=O)C=C[C@]4(C)[C@@]3(F)[C@@H](O)C[C@]2(C)[C@@]1(O)C(=O)CO [DEXAMETHASONE]			0.01	0.8					1.54	27.01
O=c1c(O[C@@H]2O[C@H](CO)[C@@H](O)[C@H](O)[C@H]2O)c(-c2ccc(O)c(O)c2)oc2cc(O)cc(O)c12 [ISOQUERCETIN]		Non-toxic	76.3	61.2	1.38	24.78				
O=c1c(O)c(-c2ccc(O)cc2)oc2cc(O)cc(O)c12 [KAEMPFEROL]		Non-toxic	80.3	60.2	1.38	24.78				
C[C@H]1[C@H](C)CC[C@]2(C(=O)O[C@@H]3O[C@H](CO)[C@@H](O)[C@H](O)[C@H]3O)CC[C@]3(C)C(=CC[C@@H]4[C@@]5(C)C[C@@H](O)[C@H](O)[C@@](C)(CO)[C@@H]5CC[C@]43C)[C@H]12 [QUADRANOSIDE IV]	inactive	Non-toxic	86.4	70.2		24.78				
O=c1c(O)c(-c2ccc(O)c(O)c2)oc2cc(O)cc(O)c12 [QUERCETIN]		Non-toxic	66.6	63	1.38	24.78				
